Test results taken from ChEMBL document CHEMBL1157336, “Bisabolane sesquiterpenes from the roots of Ligularia cymbulifera” (2006).

Experiments:
Type in all cases: functional
[1] = test system: Staphylococcus aureus; test: Antibacterial activity against Staphylococcus aureus ATCC 25923 after 24 hrs by broth microdilution assay; settings: ATCC 25923, 24 h
How it was run: (§1)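 Broth microdilution MIC in Mueller-Hinton broth; serial doubling dilutions over 0.0024-1.25 mg/mL. Overnight broth cultures, inoculum adjusted to 2 × 10^6 cfu/mL final per well. Incubated at 37 °C for 24 h. MIC read as the lowest concentration without visible growth (no turbidity). Duplicate wells, repeated twice; levofloxacin as positive control.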

[2] = test system: Escherichia coli; test: Antibacterial activity against Escherichia coli ATCC 25922 after 24 hrs by broth microdilution assay; settings: ATCC 25922, 24 h; how it was run: as §1
[3] = test system: Staphylococcus aureus; test: Antibacterial activity against methicillin-resistant Staphylococcus aureus isolate after 24 hrs by broth microdilution assay
How it was run: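 Clinical MRSA isolate; broth microdilution in Mueller-Hinton broth, twofold serial dilutions over 0.0024-1.25 mg/mL, final inoculum 2 × 10^6 cfu/mL from overnight broth culture; 37 °C, 24 h. MIC taken as lowest concentration without visible turbidity. Duplicate wells, repeated twice; levofloxacin positive control.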

[4] = test system: Candida albicans; test: Antifungal activity against Candida albicans after 48 hrs by broth microdilution assay
How it was run: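 Yeast tested by broth microdilution in Mueller-Hinton broth; samples serially doubled over 0.0024-1.25 mg/mL. Inoculum from overnight broth culture, final 2 × 10^6 cfu/mL per well. Plates held at 30 °C for 48 h. MIC taken as the lowest concentration showing no turbidity. Duplicate, repeated twice; fluconazole positive control.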

Measured: MIC

C=C(C(CC1OC1(C)C)OC(=O)/C(C)=C\C)[C@H]1C[C@H]2O[C@@]2(C)C[C@H]1OC(=O)/C(C)=C\C (some centres not stated)
> 62.5 µg/mL: all assays above

C=C(C(CC1OC1(C)C)OC(=O)/C(C)=C\C)[C@H]1C[C@@H]2O[C@]2(C)[C@@H](OC(=O)/C(C)=C\C)[C@@H]1O (some centres not stated)
> 62.5 µg/mL: all assays above

C=C(C(CC1OC1(C)C)OC(=O)/C(C)=C\C)[C@H]1C[C@H]2O[C@@]2(C)[C@H](OC(=O)/C(C)=C\C)[C@@H]1O (some centres not stated)
> 62.5 µg/mL: all assays above

C=C(C(CC(O)C(C)(C)O)OC(=O)/C(C)=C\C)[C@H]1C[C@H]2O[C@@]2(C)C(=O)[C@@H]1OC(=O)/C(C)=C\C (some centres not stated)
> 62.5 µg/mL: all assays above

C=C(C(CC1OC1(C)C)OC(=O)/C(C)=C\C)[C@H]1C[C@H]2O[C@@]2(C)[C@@H](OC(=O)/C(C)=C\C)[C@H]1OC(=O)/C(C)=C\C (some centres not stated)
> 62.5 µg/mL: all assays above

C=C(C(CC1OC1(C)C)OC(=O)/C(C)=C\C)[C@H]1C[C@H](OC(=O)/C(C)=C\C)[C@@](C)(O)[C@@H](OC(=O)/C(C)=C\C)[C@H]1O (some centres not stated)
> 62.5 µg/mL: all assays above

C=C(C(CC(O)C(C)(C)O)OC(=O)/C(C)=C\C)[C@H]1C[C@H]2O[C@@]2(C)[C@@H](O)[C@H]1OC(=O)/C(C)=C\C (some centres not stated)
> 62.5 µg/mL: all assays above

C=C(C(CC1OC1(C)C)OC(=O)/C(C)=C\C)[C@H]1C[C@H](Cl)[C@@](C)(O)[C@@H](O)[C@H]1OC(=O)/C(C)=C\C (some centres not stated)
> 62.5 µg/mL: all assays above
